Among the data in ChEMBL document CHEMBL1255568, “Amino derivatives of indole as potent inhibitors of isoprenylcysteine carboxyl methyltransferase” (J Med Chem, 2010) are IC50 values, retold here.

Where only a bound is given, the exact number is not on record here.

The target in test [1] is Protein-S-isoprenylcysteine O-methyltransferase (Homo sapiens, UniProt O60725). In words: Inhibition of recombinant ICMT expressed in Sf9 cells using [3H] AdoMet after 20 mins by scintillation counting. In outline:
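Sf9 membranes carrying recombinant Icmt (1.0 μg protein) in 100 mM Hepes pH 7.4, 5 mM MgCl2, 100 μM EDTA. Preincubated with compound (final DMSO 2% v/v) for 20 min at 37 °C. Reaction started with final 1 μM biotin-farnesyl-L-cysteine and 0.5 μM [3H]AdoMet, run 20 min at 37 °C, then stopped with Tween 20. Product captured overnight at 4 °C on streptavidin beads, washed, and counted by scintillation. Mean ± SD of 3 or more determinations.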

The subject of another test is MDA-MB-231. In words: Antiproliferative activity against human MDA-MB-231 cells after 72 hrs by colorimetric tetrazolium assay. The test is classed as functional, cell-based. The note with it: MDA-MB-231, 72 h. The method in brief: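 MDA-MB-231 cells grown in DMEM with 10% FBS and penicillin/streptomycin at 37 °C, 5% CO2, used within passages 10-25. Seeded at 2400 cells/well in DMEM with 5% FBS for 24 h, then exposed to compound (final DMSO 0.5% v/v) for 72 h. MTS-type tetrazolium reagent added for 2 h at 37 °C, absorbance read at 490 nm, blank subtracted. Triplicate wells. IC50 from sigmoidal viability curve, mean of at least two determinations.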

Protein-S-isoprenylcysteine O-methyltransferase, sequence (O60725 whole entry): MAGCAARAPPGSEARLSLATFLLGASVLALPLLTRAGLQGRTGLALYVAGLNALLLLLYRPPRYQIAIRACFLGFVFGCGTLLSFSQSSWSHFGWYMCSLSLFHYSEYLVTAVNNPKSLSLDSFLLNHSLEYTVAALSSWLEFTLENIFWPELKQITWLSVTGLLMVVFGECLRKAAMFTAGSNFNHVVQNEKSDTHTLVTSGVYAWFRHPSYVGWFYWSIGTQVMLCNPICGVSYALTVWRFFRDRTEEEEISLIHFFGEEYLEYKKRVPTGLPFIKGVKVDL

A word on the IC50: it is the concentration that gives 50% inhibition. For the compound `CCN(CC)Cc1cn(CC=C(C)C)c2ccccc12`, the IC50 amounted to 67 µM in test [1] and 74 µM with MDA-MB-231.
In the test with MDA-MB-231, `CC(C)=CCn1cc(CC(N)=O)c2cc(F)ccc21` showed an IC50 of over 100 µM.
Take `CCCCCCCCn1cc(CN2CCN(C)CC2)c2cc(-c3cccc(C)c3)ccc21`: the IC50 is 0.9 µM in test [1] and 6.1 µM with MDA-MB-231.
The matching figures for `CCCCCCCCn1cc(CN2CCOCC2)c2cc(-c3cccc(C)c3)ccc21`: 2.7 µM and 24.5 µM.
In the case of `CCCCCCCCn1cc(C(N)=O)c2cc(-c3cccc(C)c3)ccc21`, in the test with MDA-MB-231, the IC50 was over 100 µM.
On the same count and under the same terms, next, `CCCCCCCCn1cc(CCC(N)=O)c2cc(-c3cccc(C)c3)ccc21`: 20.7 µM.
Take `CCCCCCCCn1cc(CC(=O)OC)c2cc(-c3cccc(C)c3)ccc21`: the IC50 in test [1] was 76 µM; in the test with MDA-MB-231, over 100 µM.
The matching figures for `CCCCCCCCn1cc(CC(=O)OCC)c2cc(-c3cccc(C)c3)ccc21`: over 100 µM and over 100 µM.
The matching figures for `CCCCCCCCn1cc(CNC(C)=O)c2cc(-c3cccc(C)c3)ccc21`: 1.8 µM and 30 µM.
The matching figures for `CCCCCCCCn1cc(CNS(C)(=O)=O)c2cc(-c3cccc(C)c3)ccc21`: 1.2 µM and 17.5 µM.
As for `CCCCCCCCn1cc(CC(N)=O)c2cc(-c3ccccc3C)ccc21`, the IC50 in test [1] was found to be 1 µM; with MDA-MB-231, 21.2 µM.
Regarding `CCCCCCCCn1cc(CN(CC)CC)c2cc(-c3ccccc3C)ccc21`, the IC50 in test [1] is 0.6 µM; in the test on MDA-MB-231 it was 5.5 µM.
The matching figures for `CCCCCCCCn1cc(CN(CC)CC)c2cc(-c3ccc(C)cc3)ccc21`: 0.6 µM and 3.4 µM.
In the case of `CCCCCCCCn1cc(CC(N)=O)c2cc(-c3cccc(OC)c3)ccc21`, the IC50 in test [1] was 1.9 µM; in the test with MDA-MB-231, 22.4 µM.
On to `CC(C)=CCn1ccc2cc(-c3cccc(C)c3)ccc21`, for which the IC50 in the test with MDA-MB-231 was over 100 µM.
For the compound `CCN(CC)Cc1cn(CC=C(C)C)c2ccc(-c3cccc(C)c3)cc12`, the IC50 in test [1] was found to be 2.4 µM; in the test with MDA-MB-231 it was 3.8 µM.
The matching figures for `CCCCCCCCn1cc(CC(N)=O)c2cc(-c3ccccc3)ccc21`: 1.8 µM and 26 µM.
Regarding `CC(C)=CCn1cc(CN2CCCCC2)c2cc(-c3cccc(C)c3)ccc21`, the results for the IC50 (in test [1]; in the test with MDA-MB-231) were 2.1 µM and 3.9 µM, respectively.
On to `CC(C)=CCn1cc(CN2CCOCC2)c2cc(-c3cccc(C)c3)ccc21`, for which, in the test with MDA-MB-231, the IC50 was determined as 34 µM.
As to `CCCCCCCCn1cc(CC(N)=O)c2ccccc21`, the IC50 turned out to be 6.5 µM in test [1] and 50 µM in the test with MDA-MB-231.
Compound `CCCCCCCCn1cc(CC(N)=O)c2cc(F)ccc21` gave an IC50 in the test on MDA-MB-231 of 70 µM.
Take `CCCCCCCCn1cc(CN(CC)CC)c2cc(F)ccc21`: the values for the IC50 (in test [1]; with MDA-MB-231) were 4.1 µM and 7.2 µM, respectively.
The matching figures for `CCN(CC)Cc1cn(CC=C(C)C)c2ccc(F)cc12`: 35 µM and 32 µM.
The matching figures for `CC(C)=CCn1cc(CC(N)=O)c2cc(-c3cccc(C)c3)ccc21`: 7.7 µM and 28.5 µM.
Take `CC(C)=CCC/C(C)=C/Cn1cc(CC(N)=O)c2cc(-c3cccc(C)c3)ccc21`: the IC50 in test [1] is 1 µM; in the test with MDA-MB-231 it was 10.6 µM.
As to `CCCCCCCCn1cc(CC(=O)N(CC)CC)c2cc(-c3cccc(OC)c3)ccc21`, the values for the IC50 (in test [1]; in the test with MDA-MB-231) were 0.8 µM and 52 µM, respectively.
The matching figures for `CCCCCCCCn1cc(CC(=O)N(CC)CC)c2cc(-c3cccc(OCC)c3)ccc21`: 1 µM and 26.8 µM.
The matching figures for `CCCCCCCCn1ccc2cc(-c3cccc(C)c3)ccc21`: over 100 µM and over 100 µM.
Turning to `CCCCCCCCn1cc(CC(=O)N(C)C)c2cc(-c3cccc(C)c3)ccc21`, the IC50 turned out to be 1.5 µM in test [1] and 31 µM with MDA-MB-231.
As to `CCCCCCCCn1cc(CC(=O)N(CC)CC)c2cc(-c3cccc(C)c3)ccc21`, the figures for the IC50 (in test [1]; with MDA-MB-231) were 1.4 µM and 27 µM, respectively.
The matching figures for `CCCCCCCCn1cc(CC(=O)N2CCCC2)c2cc(-c3cccc(C)c3)ccc21`: 1.2 µM and 15.6 µM.
The matching figures for `CCCCCCCCn1cc(CC(=O)N2CCCCC2)c2cc(-c3cccc(C)c3)ccc21`: 1.8 µM and 28.9 µM.
In the test on MDA-MB-231, `CCCCCCCCn1cc(CC(=O)N2CCN(C)CC2)c2cc(-c3cccc(C)c3)ccc21` had an IC50 of 19.7 µM.
As to `CCCCCCCCn1cc(CN)c2cc(-c3cccc(C)c3)ccc21`, the IC50 came out at 0.7 µM in test [1] and 2.9 µM with MDA-MB-231.
In the case of `CCCCCCCCn1cc(CN(C)C)c2cc(-c3cccc(C)c3)ccc21`, the IC50 amounted to 1.3 µM in test [1] and 6.8 µM with MDA-MB-231.
As for `CCCCCCCCn1cc(CN(CC)CC)c2cc(-c3cccc(C)c3)ccc21`, the IC50 in test [1] was determined as 0.7 µM; with MDA-MB-231 it was 3.6 µM.
The matching figures for `CCCCCCCCn1cc(CN(C(C)C)C(C)C)c2cc(-c3cccc(C)c3)ccc21`: 1.7 µM and 20.1 µM.
The matching figures for `CCCCCCCCn1cc(CN(CCC)CCC)c2cc(-c3cccc(C)c3)ccc21`: 0.8 µM and 13 µM.
The matching figures for `CCCCCCCCn1cc(CN(C)C(C)C)c2cc(-c3cccc(C)c3)ccc21`: 0.9 µM and 5.3 µM.
With `CCCCCCCCn1cc(CN2CCCC2)c2cc(-c3cccc(C)c3)ccc21`, the results for the IC50 (in test [1]; with MDA-MB-231) were 0.5 µM and 5.1 µM, respectively.
The matching figures for `CCCCCCCCn1cc(CN2CCCCC2)c2cc(-c3cccc(C)c3)ccc21`: 0.7 µM and 4.9 µM.
Turning to `CCCCCCCCn1cc(CC(N)=O)c2cc(-c3cccc(OCC)c3)ccc21`, the results for the IC50 (in test [1]; in the test with MDA-MB-231) were 1.3 µM and 18.7 µM, respectively.
On to `Cc1cccc(-c2ccc3c(c2)c(CC(N)=O)cn3Cc2cccc(C(F)(F)F)c2)c1`, for which the IC50 in test [1] worked out at 2.5 µM; in the test on MDA-MB-231, 17.2 µM.
As to `CCCCCCCCn1cc(CC(N)=O)c2cc(-c3ccc(C)cc3)ccc21`, the IC50 in test [1] is 1 µM.
For `Cc1cccc(-c2ccc3[nH]cc(CC(N)=O)c3c2)c1`, the half-maximal inhibitory concentration (IC50) is 33 µM in test [1] and over 100 µM in the test with MDA-MB-231.
